{
  "source": "ChEMBL document CHEMBL1123360",
  "about": "“Oxidation of 4-aryl- and 4-alkyl-substituted 2,6-dimethyl-3,5-bis(alkoxycarbonyl)-1,4-dihydropyridines by human liver microsomes and immunochemical evidence for the involvement of a form of cytochrome P-450” (J Med Chem, 1986)",
  "key": {"Cytochrome P450 3A4 [1]": {"target": "T1, Cytochrome P450 3A4 (Homo sapiens, UniProt P08684)", "T1 sequence (P08684 whole entry)": "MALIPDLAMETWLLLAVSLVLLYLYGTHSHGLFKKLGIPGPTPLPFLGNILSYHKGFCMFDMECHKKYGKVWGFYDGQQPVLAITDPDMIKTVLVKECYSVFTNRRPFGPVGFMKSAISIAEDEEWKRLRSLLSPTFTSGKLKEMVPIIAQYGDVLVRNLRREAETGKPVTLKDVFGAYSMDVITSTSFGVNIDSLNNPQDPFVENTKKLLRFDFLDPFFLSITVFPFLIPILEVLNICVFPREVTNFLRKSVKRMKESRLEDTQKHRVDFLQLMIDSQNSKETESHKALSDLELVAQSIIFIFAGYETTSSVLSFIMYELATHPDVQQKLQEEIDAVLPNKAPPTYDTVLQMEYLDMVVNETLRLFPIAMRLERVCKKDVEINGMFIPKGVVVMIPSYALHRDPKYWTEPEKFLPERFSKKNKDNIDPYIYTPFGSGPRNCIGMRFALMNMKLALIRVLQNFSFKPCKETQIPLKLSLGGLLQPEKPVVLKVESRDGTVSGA", "assay": "Rate of Oxidation in human liver microsomes is measured as mean (nmol product) formed / min per nmol cytochrome P-450"}, "Cytochrome P450 3A4 [2]": {"target": "T1, Cytochrome P450 3A4", "assay": "Percent inhibition of human liver microsome cytochrome P-450 mediated nifedipine oxidase activity without NADPH", "settings": "microsomes", "summary_of_the_method": "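Microsomes (HL 95, 500 pmol P-450 in 0.5 mL 50 mM potassium phosphate, pH 7.85) preincubated 20 min at 37 °C with compound (50 μM) without NADPH-generating system. […] Values corrected for methanol solvent.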"}, "[3]": {"assay": "Percent inhibition of human liver microsome cytochrome P-450 mediated hexobarbital 3'-hydroxylase activity in the presence of NADPH", "settings": "microsomes", "summary_of_the_method": "(§1)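 Human liver microsomes (sample HL 95) preincubated with test compound (50 μM) plus NADPH-generating system for 20 min at 37 °C. […] Activity measured afterwards; values corrected for inhibition by methanol solvent alone.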"}, "Cytochrome P450 3A4 [4]": {"target": "T1, Cytochrome P450 3A4", "assay": "Percent inhibition of human liver microsome cytochrome P-450 mediated nifedipine oxidase activity in the presence of NADPH", "settings": "microsomes", "summary_of_the_method": "as §1"}, "[5]": {"assay": "Percent inhibition of human liver microsome cytochrome P-450 mediated phenacetin O-deethylase activity without NADPH; Phenacetin O-deethylase activity inhibited by 40%", "settings": "microsomes"}, "[6]": {"assay": "Percent inhibition of human liver microsome cytochrome P-450 mediated phenacetin O-deethylase activity in the presence of NADPH", "settings": "microsomes", "summary_of_the_method": "as §1"}, "Cytochrome P450 3A4 [7]": {"target": "T1, Cytochrome P450 3A4", "assay": "Rate of Oxidation in human liver microsomes as mean (nmol product) formed/min/nmol cytochrome P-450; e denotes Product not separated with HPCL system", "type": "ADME, Microsome", "summary_of_the_method": "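NADPH-fortified human liver microsomes (HL 94, HL 95, HL 96; usually 50 pmol P-450), substrate 0.2 mM, 100 mM potassium phosphate pH 7.85, 37 °C, 10 min, amber vials. Stopped with Na2CO3/NaCl pH 10.5 and extracted into CH2Cl2. Pyridine product quantified by isocratic reversed-phase HPLC (UV 254 and/or 280 nm) against external standards by peak height. Value is the mean with range over the three samples.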"}},
  "data": [
    {"smiles": "CCOC(=O)C1=C(C)NC(C)=C(C(=O)OCC)C1c1ccccc1", "values": [
      {"measurement": "Rate of oxidation", "setting": "Cytochrome P450 3A4 [1]", "result": 0.51}
    ]},
    {"smiles": "COC(=O)C1=C(C)NC(C)=C(C(=O)OC)C1c1ccccc1", "values": [
      {"measurement": "Rate of oxidation", "setting": "Cytochrome P450 3A4 [1]", "result": 0.53}
    ]},
    {"smiles": "COC(=O)C1=C(C)N=C(C)/C(=C(\\O)OC)C1c1cccc(C#N)c1", "note": "(stereo unspecified)", "values": [
      {"measurement": "Rate of oxidation", "setting": "Cytochrome P450 3A4 [1]", "result": 0.41}
    ]},
    {"smiles": "COC(=O)C1=C(C)N=C(C)/C(=C(\\O)OC)C1c1ccc(C)cc1", "note": "(stereo unspecified)", "values": [
      {"measurement": "Rate of oxidation", "setting": "Cytochrome P450 3A4 [1]", "result": 0.51}
    ]},
    {"smiles": "CCCCCO/C(O)=C1\\C(C)=NC(C)=C(C(=O)OCCOCCC)C1c1cccc([N+](=O)[O-])c1", "note": "(stereo unspecified)", "values": [
      {"measurement": "Rate of oxidation", "setting": "Cytochrome P450 3A4 [1]", "result": 0.67}
    ]},
    {"smiles": "COC(=O)C1=C(C)N=C(C)/C(=C(/O)OC)C1c1c(F)cccc1Cl", "note": "(stereo unspecified)", "values": [
      {"measurement": "Rate of oxidation", "setting": "Cytochrome P450 3A4 [1]", "result": 0.76}
    ]},
    {"smiles": "CCOC(=O)C1=C(C)N=C(C)/C(=C(/O)OCC)C1CC", "note": "(stereo unspecified)", "values": [
      {"measurement": "Inhibition", "setting": "Cytochrome P450 3A4 [2]", "result": 45, "unit": "%"},
      {"measurement": "Inhibition", "setting": "[3]", "result": 82, "unit": "%"},
      {"measurement": "Rate of oxidation", "setting": "Cytochrome P450 3A4 [1]", "result": 0.12},
      {"measurement": "Inhibition", "setting": "Cytochrome P450 3A4 [4]", "result": 89, "unit": "%"},
      {"measurement": "Inhibition", "setting": "[5]", "result": 40, "unit": "%"}
    ]},
    {"smiles": "COC(=O)C1=C(C)N=C(C)/C(=C(/O)OC)C1Cc1ccccc1", "note": "(stereo unspecified)", "values": [
      {"measurement": "Inhibition", "setting": "Cytochrome P450 3A4 [2]", "result": 25, "unit": "%"},
      {"measurement": "Inhibition", "setting": "[3]", "result": 80, "unit": "%"},
      {"measurement": "Rate of oxidation", "setting": "Cytochrome P450 3A4 [1]", "result": 0.25},
      {"measurement": "Inhibition", "setting": "[6]", "result": 50, "unit": "%"},
      {"measurement": "Inhibition", "setting": "Cytochrome P450 3A4 [4]", "result": 86, "unit": "%"}
    ]},
    {"smiles": "COC(=O)C1=C(C)N=C(C)/C(=C(/O)OC)C1c1cccc(Cl)c1", "note": "(stereo unspecified)", "values": [
      {"measurement": "Rate of oxidation", "setting": "Cytochrome P450 3A4 [1]", "result": 0.5}
    ]},
    {"smiles": "COC(=O)C1=C(C)N=C(C)/C(=C(/O)OC)C1c1ccc(C(F)(F)F)cc1", "note": "(stereo unspecified)", "values": [
      {"measurement": "Rate of oxidation", "setting": "Cytochrome P450 3A4 [1]", "result": 0.45}
    ]},
    {"smiles": "COC(=O)C1=C(C)N=C(C)/C(=C(/O)OC)C1c1ccc(Cl)c([N+](=O)[O-])c1", "note": "(stereo unspecified)", "values": [
      {"measurement": "Rate of oxidation", "setting": "Cytochrome P450 3A4 [1]", "result": 0.61}
    ]},
    {"smiles": "COC(=O)C1=C(C)N=C(C)/C(=C(/O)OC)C1C1CC=CCC1", "note": "(stereo unspecified)", "values": [
      {"measurement": "Inhibition", "setting": "Cytochrome P450 3A4 [2]", "result": 27, "unit": "%"},
      {"measurement": "Inhibition", "setting": "[3]", "result": 82, "unit": "%"},
      {"measurement": "Rate of oxidation", "setting": "Cytochrome P450 3A4 [1]", "result": 0.12},
      {"measurement": "Inhibition", "setting": "[6]", "result": 59, "unit": "%"},
      {"measurement": "Inhibition", "setting": "Cytochrome P450 3A4 [4]", "result": 86, "unit": "%"}
    ]},
    {"smiles": "COC(=O)C1=C(C)N=C(C)/C(=C(/O)OC)C1C(C)C", "note": "(stereo unspecified)", "values": [
      {"measurement": "Inhibition", "setting": "Cytochrome P450 3A4 [2]", "result": 32, "unit": "%"},
      {"measurement": "Inhibition", "setting": "[3]", "result": 73, "unit": "%"},
      {"measurement": "Inhibition", "setting": "[6]", "result": 55, "unit": "%"},
      {"measurement": "Inhibition", "setting": "Cytochrome P450 3A4 [4]", "result": 89, "unit": "%"},
      {"measurement": "Rate of oxidation", "setting": "Cytochrome P450 3A4 [7]", "result": "Not separated"}
    ]},
    {"smiles": "COC(=O)C1=C(C)N=C(C)/C(=C(/O)OC)C1c1c(F)c(F)cc(F)c1F", "note": "(stereo unspecified)", "values": [
      {"measurement": "Rate of oxidation", "setting": "Cytochrome P450 3A4 [1]", "result": 0.98}
    ]},
    {"smiles": "CCOC(=O)C1=C(C)NC(C)=C(C(=O)OC)C1c1cccc([N+](=O)[O-])c1", "note": "(stereo unspecified) [NITRENDIPINE]", "values": [
      {"measurement": "Rate of oxidation", "setting": "Cytochrome P450 3A4 [1]", "result": 0.52}
    ]}
  ]
}
